Compound activity deposited in PubChem BioAssay by several laboratories.
This is a sample that favours compounds with a hit; in the whole collection about 12% have one here.
Arbovirus inh – antivirals against arbovirus infection, primary screen, cell-based, full library, 10K replicate subset; hit rate 0.37% among 200,000; inhibition, % at 10 µM; arbovirus infection cell-based antiviral screen; in the data active means inhibition above about 30%
Rad51 HR inh – human RAD51 strand exchange inhibitors, primary screen, biochemical, fluorescence; DNA repair protein RAD51 homolog 1 (Homo sapiens), Q06609; hRad51 DNA strand exchange, fluorescence dequenching; inhibition, % at 10 µM; hit rate 0.085% among 200,000;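 active means inhibition above 40% at the single screening dose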
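Assay system: Human Rad51 nucleoprotein filaments preassembled on unlabelled ssDNA | Reagent: Donor/quencher-labelled 47-bp dsDNA substrate | Doses: One concentration, 10 µM final | Times: 37 °C 15-min filament assembly, 30-min compound preincubation, 15-min exchange | Technique: Fluorescein emission 520 nm, excitation 485 nm | Benchmarks: Plate control and blank wells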
CHOP inhibitor – inhibitors of CHOP promoter induction, primary screen, cell-based, unfolded protein response, luciferase reporter. CHO-K1 CHOP-promoter luciferase, tunicamycin-induced, 15-18 h. hit rate 3.8% among 220,000. inhibition, % at 10 µM. AID 2732, 2010;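 active means compounds that reduced the stress-induced luciferase reporter signal by more than about 70% of percent inhibition, limit read from the data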
Lmaj promast – Leishmania major promastigote growth inhibition, primary screen | Leishmania major promastigotes, resazurin fluorescence viability | hit rate 9% among 200,000 | inhibition, % at 10 µM;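 further: promastigotes grown with compound for 44 hours at 28 °C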
PKD1 inh – inhibitors of human PKD1 kinase, biochemical, fluorescence polarization; Serine/threonine-protein kinase D1 (Homo sapiens), Q15139; PKD1 kinase fluorescence polarization assay; inhibition, % (concentration not given with the values); hit rate 0.056% among 200,000; AID 797, 2007
Wee1 stabilizer – Wee1 degradation inhibitors, primary screen, cell-based, HeLa, Wee1K328M-luciferase, luminescence | Wee1-like protein kinase (Homo sapiens), P30291 | AID 1321, 2008 | hit rate 1.2% among 220,000 | reporter increase, % at 5 µM | HeLa Luc-Wee1K328M stability; 100% = proteasome inhibitor MG132 effect;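 active means activation above the mean of all tested compounds plus 3 SD, set per screening run, cut at about 8.8% in these data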;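 further: cells exposed to compound for 20 h before luminescence read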
Target sequence (P30291 whole entry K328M): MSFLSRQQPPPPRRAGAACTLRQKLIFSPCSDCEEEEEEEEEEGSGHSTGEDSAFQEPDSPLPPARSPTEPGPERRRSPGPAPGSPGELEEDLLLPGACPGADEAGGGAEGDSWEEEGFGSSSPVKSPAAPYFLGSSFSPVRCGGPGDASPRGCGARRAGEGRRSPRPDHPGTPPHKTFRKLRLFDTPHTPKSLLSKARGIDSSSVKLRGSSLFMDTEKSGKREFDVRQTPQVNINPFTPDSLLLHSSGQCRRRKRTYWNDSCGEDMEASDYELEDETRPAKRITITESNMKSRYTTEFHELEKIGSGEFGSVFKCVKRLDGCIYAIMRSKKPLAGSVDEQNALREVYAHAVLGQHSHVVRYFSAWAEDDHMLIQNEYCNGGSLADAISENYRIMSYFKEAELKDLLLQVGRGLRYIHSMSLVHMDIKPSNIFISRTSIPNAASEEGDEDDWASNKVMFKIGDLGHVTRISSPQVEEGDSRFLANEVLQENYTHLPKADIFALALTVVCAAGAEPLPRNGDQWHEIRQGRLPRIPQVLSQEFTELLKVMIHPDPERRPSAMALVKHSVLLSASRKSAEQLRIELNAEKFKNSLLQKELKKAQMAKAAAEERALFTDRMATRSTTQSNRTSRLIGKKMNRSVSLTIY
Each line names hits and unclear results; the compound was inactive in the other large screens; ! = not confirmed by another sample. Unless noted, no stated cut-off is given here; in the data, active means inhibition above about 50%; inactive means the rest.

Cc1onc(-c2ccccc2)c1NC(=O)N(CCC#N)Cc1cccs1	none (no result: Arbovirus inh, Lmaj promast, PKD1 inh)
S=c1nc(-c2ccc(Br)cc2)oc2c1CCCC2	none (no result: Rad51 HR inh)
Cc1ccc(NC(=O)c2ccc3c(c2)C(=O)N(CC2CCCO2)C3=O)cc1C (stereo unspecified)	none
Cc1[nH]c2ccccc2c1C(=O)COC(=O)c1ccc2c(=O)n3c(nc2c1)CCC3	none (no result: Rad51 HR inh)
Cc1ccc(CNC(=O)CNC(=S)N(Cc2ccccc2)Cc2cccnc2)cc1	Lmaj promast 97
O=C(COC(=O)CCSc1ccccc1Cl)Nc1ccc(F)cc1F	CHOP inhibitor 71.8
O=C(CNC(=O)c1ccc(S(=O)(=O)N2CCCC2)cc1)N/N=C/c1ccc(F)cc1	Lmaj promast 55
O=C(NC(=S)NCC1CCCO1)C(c1ccccc1)c1ccccc1 (stereo unspecified)	none
O=C(COC(=O)C1CC2C=CC1C2)Nc1ccc2c(c1)OC(F)(F)O2 (stereo unspecified)	CHOP inhibitor 91
COc1cc(/C=N/Nc2nc3ccccc3[nH]2)ccc1O	Lmaj promast 80.1 (no result: Rad51 HR inh)
Cc1cccc(NC2SC(=O)NC2=O)c1 (stereo unspecified)	none
C=CCNC(=O)C1COc2ccccc2O1 (stereo unspecified)	none (no result: Arbovirus inh, Lmaj promast, PKD1 inh)
NNc1nc(Nc2ccccc2)nc(Nc2ccccc2)n1	Lmaj promast 100
CCOC(=O)CSC1=NC(=O)/C(=C/c2ccc(Br)cc2)S1	CHOP inhibitor 102
O=C(CN1CCN(c2ccccc2O)CC1)Nc1cc([N+](=O)[O-])ccc1Cl	CHOP inhibitor 83
O=C(/C=C/c1ccccc1)Nc1scc(-c2ccccc2)c1C(=O)O	Arbovirus inh 73
COc1ccc(C2CC(O)(c3ccccc3)Oc3cc(OC)ccc32)cc1 (stereo unspecified)	CHOP inhibitor 92 (no result: Arbovirus inh, Lmaj promast, PKD1 inh, Wee1 stabilizer)
COC(=O)/C=c1/s/c(=C(\C#N)C(=O)NCc2ccco2)n(-c2ccccc2)c1=O	none
O=C1Nc2ccccc2C(=O)C1(Cl)Cc1ccccc1 (stereo unspecified)	CHOP inhibitor 77
COc1ccc(N=Nc2nc(-c3ccccc3)c(-c3ccccc3)[nH]2)cc1	Lmaj promast 87 (no result: Rad51 HR inh)
c1cncc(-c2nc(NCc3ccco3)c3ccccc3n2)c1	Lmaj promast 77
CCOC(=O)N1CCC(N2CCCC(CO)(Cc3cccc(OC)c3)C2)CC1 (stereo unspecified)	Lmaj promast 87
Cc1ccc(-c2csc(NC(=O)CCNC(=O)c3ccccc3Cl)n2)cc1	Lmaj promast 83.7
CCOC(=O)c1ccc(NC(=S)NCCc2ccc(F)cc2)cc1	none (no result: Rad51 HR inh)
CC1CCN(CCCNC(=O)c2ccc3c(Cl)c4c(nc3c2)CCCC4)CC1	none (no result: Arbovirus inh, Lmaj promast, PKD1 inh)
Cc1ccc(C(=O)N/C(=C/c2ccccc2)C(=O)NCC2CCCO2)cc1 (stereo unspecified)	none (no result: Rad51 HR inh)
O=C(CSc1nnc2c(n1)[nH]c1ccccc12)Nc1cccc(S(=O)(=O)N2CCOCC2)c1	none (no result: Arbovirus inh, Lmaj promast, PKD1 inh)
CCOC(=O)C(NC(C)=O)(Nc1ccc(S(=O)(=O)Nc2cc(C)on2)cc1)C(F)(F)F (stereo unspecified)	Rad51 HR inh 41
O=C(CC1SC(=NC2CCCCC2)NC1=O)Nc1ccccc1 (stereo unspecified)	none
COc1ccc(C2=CC(=O)CCC2)cc1	none (no result: Arbovirus inh, CHOP inhibitor, Lmaj promast, PKD1 inh, Wee1 stabilizer)
CC(=O)NNc1ncnc2ccccc12	none
Nc1ccc(C(=O)OC2CCOC2=O)cc1[N+](=O)[O-] (stereo unspecified)	none
Fc1ccc(CNC(=S)NC2CCCC2)cc1	none
O=C(Nc1ccc(Br)cc1)c1ccc(F)c(S(=O)(=O)NCc2cccs2)c1	CHOP inhibitor 93
Cn1c(=S)[nH]c2ccccc21	none
COc1ccc(CNC(=O)CSc2nnc(-c3ccc(NC(C)=O)cc3)n2C)cc1	none
O=C(CC(c1ccccc1)c1cc(Br)ccc1O)NCc1ccco1 (stereo unspecified)	Lmaj promast 99 (no result: Rad51 HR inh)
O=C(Cn1c(COc2ccccc2)nc2ccccc21)Nc1cccc(Cl)c1	CHOP inhibitor 78
CCN(CC)S(=O)(=O)c1ccc(N2CCOCC2)c(NC(=O)Cc2ccccc2F)c1	Lmaj promast 71
COc1cc(/C=C/C(=O)Nc2nnc(CC(C)(C)C)s2)cc(OC)c1OC	CHOP inhibitor 90
Cc1cc2nc(CSc3ccccc3)cc(=O)n2[nH]1	none
Cc1ccc(NC(=O)CCN2CCN(C/C=C/c3ccccc3)CC2)cc1	Lmaj promast 94
O=c1[nH]c(-c2ccccn2)nc(C(F)(F)F)c1Br	Lmaj promast 97 (no result: Rad51 HR inh)
Cc1cc(OCC(=O)N[C@@H](Cc2ccccc2)c2nc3ccccc3[nH]2)ccc1Cl	CHOP inhibitor 72
Nc1ncnc(Oc2cccc3cccnc23)c1[N+](=O)[O-]	Lmaj promast 96.3 (no result: Rad51 HR inh)
Cc1nc(N)c(CC(Br)CBr)c(Cl)n1 (stereo unspecified)	none (no result: Arbovirus inh, Lmaj promast, PKD1 inh)
NS(=O)(=O)c1cccc(NC(=S)NC(=O)C23CC4CC(CC(C4)C2)C3)c1	none
O=C(COC(=O)CNS(=O)(=O)/C=C/c1ccccc1)Nc1cc(S(=O)(=O)N2CCCCC2)ccc1Cl	none
Cc1ccc(S(=O)(=O)N2CCCCC2)cc1NC(=O)COC(=O)Cc1cccc(C(F)(F)F)c1	none (no result: Rad51 HR inh)
O=c1c2cn[nH]c2nc(SCc2c(F)cccc2F)n1-c1ccc(Cl)cc1	none
COCCn1c(SCC(=O)c2c[nH]c3ccccc23)nnc1-c1ccncc1	Lmaj promast 82.9
CC(=O)Nc1ccc(S(=O)(=O)Nc2nc(C)nc3sc4c(c23)CCC4)cc1	none (no result: Arbovirus inh, Lmaj promast, PKD1 inh)
Cc1ccc(CN2CC(C(=O)Nc3nnc(SCc4c(Cl)cccc4Cl)s3)CC2=O)cc1 (stereo unspecified)	none
Cc1cc(C)c2nc(N3CCC(C(=O)NCCCN4CC(C)CC(C)C4)CC3)sc2c1 (stereo unspecified)	Lmaj promast 99
COc1ccc(/C=C/C(=O)N(Cc2cccs2)C2CCS(=O)(=O)C2)cc1 (stereo unspecified)	none (no result: Arbovirus inh, Rad51 HR inh, Lmaj promast, PKD1 inh)
COc1cc(C2c3c(oc4ccccc4c3=O)C(=O)N2Cc2ccco2)ccc1O (stereo unspecified)	none
Cc1cc(OCCn2ccnc2)ccc1C(C)C	Lmaj promast 97.2
O=C(COC(=O)CCSc1ccccc1)Nc1ccc(F)cc1Cl	Lmaj promast 53.4
N#Cc1cnn2ccc(-c3ccc4c(c3)CCC4)nc12	none
